# Source: PMC4371781 (Biochemistry, 2015)
# Where a SMILES comes first, the peptide text is derived from it. Primed or numbered codes have the meaning given here. The star is where a group is joined. FITC = O=C1OC2(c3ccc(O)cc3Oc3cc(O)ccc32)c2ccc(NC(=S)*)cc21; FITC′ = fluorescein; Ahx = NCCCCCC(=O)O
# T1: RbAB (pocket domain of Rb) (Homo sapiens, UniProt P06400, A635F/DEL582-633/S634E)
# T1 sequence (P06400 with tags, fused parts or gaps DEL582-633/S634E/A635F limits assumed): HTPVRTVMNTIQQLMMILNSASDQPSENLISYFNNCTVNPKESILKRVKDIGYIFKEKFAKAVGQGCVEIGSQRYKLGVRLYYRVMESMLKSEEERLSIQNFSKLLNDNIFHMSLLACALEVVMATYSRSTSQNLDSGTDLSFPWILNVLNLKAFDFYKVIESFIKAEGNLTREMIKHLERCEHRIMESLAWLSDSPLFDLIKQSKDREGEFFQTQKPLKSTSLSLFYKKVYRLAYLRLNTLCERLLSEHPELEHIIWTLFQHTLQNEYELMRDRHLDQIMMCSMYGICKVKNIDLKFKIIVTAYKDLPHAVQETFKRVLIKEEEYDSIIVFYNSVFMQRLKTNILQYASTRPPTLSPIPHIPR
# T2: AR-N (N-terminal part of the acidic region of RIZ, residues 197-269) (human, UniProt Q13029 197-269)
# T2 sequence: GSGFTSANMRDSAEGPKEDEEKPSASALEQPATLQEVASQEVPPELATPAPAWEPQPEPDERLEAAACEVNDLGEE
# T3: FITC-RIZ(254-267) (human)
# T3 peptide: {FITC′-Ahx}-ERLEAAACEVNDLG-NH2
# T4: FITC-RIZ(309-319) (human, SMILES …)
# T4 peptide: {FITC-Ahx}-EIRCDEKPEDL-NH2
# B1: RbAB (pocket domain of the retinoblastoma protein, cyclin boxes A and B joined by a two-residue linker) (domain or fragment, human)
# chain: GSHTPVRTVMNTIQQLMMILNSASDQPSENLISYFNNCTVNPKESILKRVKDIGYIFKEKFAKAVGQGCVEIGSQRYKLGVRLYYRVMESMLKSEEERLSIQNFSKLLNDNIFHMSLLACALEVVMATYSRSTSQNLDSGTDLSFPWILNVLNLKAFDFYKVIESFIKAEGNLTREMIKHLERCEHRIMESLAWLSDSPLFDLIKQSKDREGEFFQTQKPLKSTSLSLFYKKVYRLAYLRLNTLCERLLSEHPELEHIIWTLFQHTLQNEYELMRDRHLDQIMMCSMYGICKVKNIDLKFKIIVTAYKDLPHAVQETFKRVLIKEEEYDSIIVFYNSVFMQRLKTNILQYASTRPPTLSPIPHIPR
# B2: AR-N: recombinant protein, residues 197–269 (FTSA⋯LGEE) of RIZ preceded by three extraneous amino acids (GSG) (protein)
# chain: GSGFTSANMRDSAEGPKEDEEKPSASALEQPATLQEVASQEVPPELATPAPAWEPQPEPDERLEAAACEVNDLGEE
# modifications: left off: GST, N-terminal, cleaved
# B3: AR: recombinant AR protein, residues 197–341 of human RIZ (FTSA⋯TPAM) preceded by four extraneous amino acids (GSPE) (protein)
# chain: GSPEFTSANMRDSAEGPKEDEEKPSASALEQPATLQEVASQEVPPELATPAPAWEPQPEPDERLEAAACEVNDLGEEEEEEEEEDEEEEEDDDDDELEDEGEEEASMPNENSVKEPEIRCDEKPEDLLEEPKTTSEETLEDCSEVTPAM
# modifications: left off: GST, end not stated, cleaved
# Columns and labels:
# [1] = molecular target: T1, RbAB (pocket domain of Rb); experiment: Fluorescence anisotropy, direct binding assay
# How it was run: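 Assays ran in PBS pH 7.5 with 2.5 mM DTT. Labelled peptide was held constant while RbAB was varied: 0.33 μM FITC-RIZ(254–267) at 25 °C, or 0.40 μM FITC-RIZ(309–319) at 20 °C. FITC was attached at the N-terminus via an aminohexanoyl spacer, with amidated C-termini. TCSPC steady-state anisotropy was corrected with a bound/free quantum-yield ratio (0.65 μM peptide ± 32.5 μM RbAB). Kd was fitted by nonlinear least squares with 95% confidence intervals.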
# [2] = molecular target: HDAC1 LXCXE-like sequence LXCXE-like sequence (Homo sapiens) (UniProt Q13547); settings: cited from earlier work
# [3] = molecular target: T1, RbAB (pocket domain of Rb); experiment: NMR-monitored titration, 1H–15N HSQC of 15N-labeled RIZ constructs with RbAB; format: binding; settings: for residues most affected by RbAB binding (loss of HSQC peak volume): 1H–15N HSQC, PBS pH 7.5, 2.5 mM DTT, 25 °C
# [4] = molecular target: T1, RbAB (pocket domain of Rb); experiment: Competition-based ITC; format: binding
# How it was run: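 RbAB (Rb residues 372–581 and 636–787 joined by an EF linker, GS N-terminus) was expressed as a GST fusion in E. coli and thrombin-cleaved. At 25 °C in 20 mM Tris pH 7.5, 140 mM NaCl and 2 mM β-mercaptoethanol, the RIZ 297–341 fragment (1154 or 984 μM) was titrated into RbAB (20 or 9 μM). RbAB was pre-mixed with excess competitor: 650 μM FITC-RIZ(254–267) or 459 μM RIZ 197–269 fragment. Kd was derived from the apparent association constant with a competition equation.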
# [5] = molecular target: T2, AR-N (N-terminal part of the acidic …); experiment: fluorescence polarisation
# FITC-RIZ(254-267) = molecular target: T3, FITC-RIZ(254-267); experiment: fluorescence polarisation
# [6] = molecular target: T2, AR-N (N-terminal part of the acidic …); experiment: ITC
# FITC-RIZ(309-319) = molecular target: T4, FITC-RIZ(309-319); experiment: fluorescence polarisation
# [7] = molecular target: T1, RbAB (pocket domain of Rb); experiment: Isothermal titration calorimetry, direct binding of RbAB
# How it was run: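 RbAB (GST-fusion from E. coli, thrombin-cleaved) was injected stepwise into the cell at 25 °C in 20 mM Tris pH 7.5, 140 mM NaCl and 2 mM β-mercaptoethanol. Titrations were 486 μM RbAB into 28 μM full acidic region (AR), and 524 μM RbAB into 39 μM RIZ 197–269 or 48 μM RIZ 297–341 fragment. Heats of binding were recorded and fitted to a single-binding-site model.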
# [8] = NMR structural characterization of AR; format: physicochemical
# [9] = from 13Cα, 13Cβ, 1Hα chemical shifts, PBS pH 7.5, 25 °C
molecule,measurement,setting,value
CC[C@H](C)[C@H](NC(=O)[C@H](CCC(=O)O)NC(=O)CCCCCNC(=S)Nc1ccc2c(c1)C(=O)OC21c2ccc(O)cc2Oc2cc(O)ccc21)C(=O)N[C@@H](CCCNC(=N)N)C(=O)N[C@@H](CS)C(=O)N[C@@H](CC(=O)O)C(=O)N[C@@H](CCC(=O)O)C(=O)N[C@@H](CCCCN)C(=O)N1CCC[C@H]1C(=O)N[C@@H](CCC(=O)O)C(=O)N[C@@H](CC(=O)O)C(=O)N[C@@H](CC(C)C)C(N)=O [FITC-RIZ(309–319)] ({FITC-Ahx}-EIRCDEKPEDL-NH2),Kd,[1],~0.36 µM
Rb pocket domain pocket domain (from UniProt P06400),Kd,[2],10 µM
EIRCDEKPEDL [peptide containing the IRCDE motif],effect of competitor peptide on AR signals in presence of RbAB,"[3]; 86 μM 15N-labeled AR, ~2-fold molar excess RbAB, 34-fold molar excess of RIZ(309–319) peptide, PBS pH 7.5, 25 °C",the intensity of all AR signals was restored
CC(C)C[C@H](NC(=O)[C@H](CC(=O)O)NC(=O)[C@H](CC(N)=O)NC(=O)[C@@H](NC(=O)[C@H](CCC(=O)O)NC(=O)[C@H](CS)NC(=O)[C@H](C)NC(=O)[C@H](C)NC(=O)[C@H](C)NC(=O)[C@H](CCC(=O)O)NC(=O)[C@H](CC(C)C)NC(=O)[C@H](CCCNC(=N)N)NC(=O)[C@H](CCC(=O)O)NC(=O)CCCCCNC(=S)Nc1ccc2c(c1)C(=O)OC21c2ccc(O)cc2Oc2cc(O)ccc21)C(C)C)C(=O)NCC(N)=O [FITC-RIZ(254–267)] ({FITC-Ahx}-ERLEAAACEVNDLG-NH2),Kd,[4],70 ± 10 µM
same,Kd,[1],~170 µM
B1,Kd,[5],90 µM
same,Kd,FITC-RIZ(254-267),170 µM
same,Kd,[6],45 ± 20 µM
same,Kd,FITC-RIZ(309-319),0.36 µM
B2,heat/enthalpy of binding to RbAB (in words),"[7]; ITC, 25 °C, Tris pH 7.5",little or no heat is released
same,residues most affected by RbAB binding (loss of HSQC peak volume),[3],Residues 255–267 in AR-N
B3,affinity for pocket domain of Rb (in words),"[7]; purified components, ITC and fluorescence anisotropy",submicromolar affinity
same,structural state in solution,"[8]; NMR, PBS pH 7.5, 2.5 mM DTT, 25 °C",consistent with AR being intrinsically disordered
same,SSP scores: virtually no residues higher than,[8]; [9],≤ 0.2
same,SSP scores: virtually no residues lower than,[8]; [9],≥ −0.2
same,residues most affected by RbAB binding (loss of HSQC peak volume),[3],Residues 306–322 ([…]) were the most affected by RbAB binding
same,exchange between free and bound forms with RbAB,"[3]; 15N-labeled AR, increasing RbAB, PBS pH 7.5, 25 °C",consistent with exchange between the free and bound forms on an intermediate time scale
same,specificity of binding to RbAB,[3]; displacement by large excess of peptide containing IRCDE motif,AR binding to RbAB is specific
